From ChEMBL document CHEMBL3580554, “Design, synthesis, and anticonvulsant activity of new hybrid compounds derived from 2-(2,5-dioxopyrrolidin-1-yl)propanamides and 2-(2,5-dioxopyrrolidin-1-yl)butanamides” (J Med Chem, 2015) come the findings set out here.

Data set [1] can be described thus: Protective index, ratio of neurotoxic TD50 in Swiss mouse by Chimney test to anticonvulsant ED50 in Swiss mouse measured at 1 hr of time to peak effect by 6 Hz test by 6 Hz psychomotor seizure test. The note with it: in vivo, read-out: Ratio TD50/ED50. The format is toxicity. In a few lines:
(§1)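 Neurotoxicity (TD50) estimated in mice i.p. by chimney test for motor coordination impairment; protective index calculated as TD50/ED50 for each seizure model.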

The subject of data set [2] is Mus musculus. As to the kind of experiment: Anticonvulsant activity in ip dosed Swiss mouse assessed as protection against seizures measured at 1 hr of time to peak effect by 6 Hz test by 6 Hz psychomotor seizure test. The format is functional.
Data set [3] can be described thus: Toxicity in ip dosed Swiss mouse assessed as induction of motor performance impairment measured within 60 seconds measured at 1 hr of time to peak effect by Chimney test. The data set is classed as organism-based. The note with it: in vivo. The essentials:
as §1

In data set [4] the test system is Mus musculus. In words: Anticonvulsant activity in ip dosed Swiss mouse assessed as protection against seizures measured at 1 hr of time to peak effect by subcutaneous pentylenetetrazole seizure test. The format is functional.
In data set [5] the test system is Mus musculus. In words: Anticonvulsant activity in ip dosed Swiss mouse assessed as protection against seizures measured at 1 hr of time to peak effect by maximal electroshock test. The format is functional. A general note: The maximal electroshock test induces tonic seizures with an electrical stimulus.

As usually defined, the ED50 is the dose at which the effect has come halfway, by size or by number of responders. What is called TD50 is the dose at which the toxic effect under study appears in half of the subjects. For the molecule `CC[C@@H](C(N)=O)N1CCCC1=O`, the selectivity ratio at 1 h in data set [1] is above 33.8. Moreover, the median effective dose (ED50) is 14.8 mg/kg in data set [2], above 500 mg/kg in data set [4] and above 500 mg/kg in data set [5]. Besides, the TD50 at 1 h in data set [3] was above 500 mg/kg.
